The values below come from ChEMBL document CHEMBL4184277, “Substitution of terminal amide with 1H-1,2,3-triazole: Identification of unexpected class of potent antibacterial agents” (2018).

Common to all, as to type: functional
Test [1] concerns Bacillus subtilis. Put plainly: Antibacterial activity against Bacillus subtilis ATCC 9372 after 24 hrs by broth microdilution method. Conditions: ATCC 9372, 24 h. The procedure, abridged:
(§1)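 Broth microdilution run to the standard NCCLS-recommended procedure, applied to all newly synthesized compounds, with a panel that included four Gram-positive strains.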
(Dilution methods test growth across graded concentrations, often in twofold steps.)

Test [2] concerns Staphylococcus aureus. As to the kind of experiment: Antibacterial activity against Staphylococcus aureus ATCC 25923 after 24 hrs by broth microdilution method. Conditions: ATCC 25923, 24 h. The procedure, abridged:
as §1

Test [3] deals with Staphylococcus aureus. Put plainly: Antibacterial activity against penicillin-resistant Staphylococcus aureus after 24 hrs by broth microdilution method.
For test [4], the system named is Staphylococcus aureus. As to the kind of experiment: Antibacterial activity against methicillin-resistant Staphylococcus aureus ATCC 43300 after 24 hrs by broth microdilution method. Conditions: ATCC 43300, 24 h.
Test [5] deals with Escherichia coli. As to the kind of experiment: Antibacterial activity against Escherichia coli ATCC 25922 after 24 hrs by broth microdilution method. As to conditions: ATCC 25922, 24 h. The gist of the method: as §1
Test [6] relates to Klebsiella pneumoniae. As to the kind of experiment: Antibacterial activity against Klebsiella pneumoniae ATCC 700603 after 24 hrs by broth microdilution method. As to conditions: Klebsiella pneumoniae, 700603, 24 h. The gist of the method:
as §1

In brackets after ≈: the same amount, converted by molar mass.

By MIC is commonly meant the smallest concentration in the dilution series that meets the test's criterion for growth inhibition. A lower MIC goes with inhibition by little substance. On to `Cc1cccc(COc2cccc(Cn3cncn3)c2)c1`, for which the MIC in test [1], in test [2], in test [3], in test [4], in test [5] and in test [6] was over 64 µg/mL in each case.

Take `Fc1ccc(OCc2cccc(Cl)c2)c(F)c1-c1c[nH]nn1`: the MIC in test [1] was 16 µg/mL (≈ 49.7 µM); in test [2], 16 µg/mL (≈ 49.7 µM); in test [3] it was 16 µg/mL (≈ 49.7 µM); in test [4] it was 8 µg/mL (≈ 24.9 µM); in test [5], over 64 µg/mL; in test [6], over 64 µg/mL.

Regarding `CCCCC(CC)COc1cccc(C(N)=O)c1` (racemic), the MIC in test [1] is 16 µg/mL (≈ 64.2 µM); in test [2], 16 µg/mL (≈ 64.2 µM); in test [3] it was 16 µg/mL (≈ 64.2 µM); in test [4] it was 16 µg/mL (≈ 64.2 µM); in test [5], over 64 µg/mL; in test [6], 8 µg/mL (≈ 32.1 µM).

`Cc1ccc(COc2cccc(Cn3cncn3)c2)cc1`: the minimum inhibitory concentration (MIC) in test [1], in test [2], in test [3], in test [4], in test [5] and in test [6] was over 64 µg/mL in each case.

As to `CCCCC(CC)COc1cccc(-c2cn(C)nn2)c1` (configuration not stated), the minimal inhibitory concentration (MIC) in test [1] is 32 µg/mL (≈ 111 µM); in test [2], 64 µg/mL (≈ 223 µM); in test [3] it was over 64 µg/mL; in test [4] it was 32 µg/mL (≈ 111 µM); in test [5] it was over 64 µg/mL; in test [6], 4 µg/mL (≈ 13.9 µM).

`NC(=O)c1c(F)ccc(OCC2COc3ccc(Cl)cc3O2)c1F` (configuration not stated) showed a minimum inhibitory concentration (MIC) in test [4] of 0.5 µg/mL (≈ 1.41 µM).

For the compound `Clc1cccc(COc2cccc(Cn3cncn3)c2)c1`, the minimal inhibitory concentration (MIC) in test [1] was over 64 µg/mL; in test [2], over 64 µg/mL; in test [3], over 64 µg/mL; in test [4], over 64 µg/mL; in test [5] it was over 64 µg/mL; in test [6], 64 µg/mL (≈ 214 µM).

Regarding `O=[N+]([O-])c1ccc(COc2cccc(Cn3cncn3)c2)cc1`, the MIC in test [1], in test [2], in test [3], in test [4], in test [5] and in test [6] was over 64 µg/mL throughout.

In the case of `Cc1ccc(COc2ccc(F)c(-c3c[nH]nn3)c2F)cc1`, the minimal inhibitory concentration (MIC) is 32 µg/mL (≈ 106 µM) in test [1]; 32 µg/mL (≈ 106 µM) in test [2]; 32 µg/mL (≈ 106 µM) in test [3]; 16 µg/mL (≈ 53.1 µM) in test [4]; over 64 µg/mL in test [5]; over 64 µg/mL in test [6].

As to `NC(=O)c1c(F)ccc(OCc2nc3cc(Cl)cnc3s2)c1F`, the MIC in test [1] was 0.25 µg/mL (≈ 0.703 µM); in test [2] it was 0.5 µg/mL (≈ 1.41 µM); in test [3], 0.5 µg/mL (≈ 1.41 µM); in test [4], 1 µg/mL (≈ 2.81 µM); in test [5], over 64 µg/mL; in test [6], 0.25 µg/mL (≈ 0.703 µM).

With `Fc1ccc(OCc2nc3cc(Cl)cnc3s2)c(F)c1-c1c[nH]nn1`, the minimal inhibitory concentration (MIC) in test [1], in test [2], in test [3], in test [4], in test [5] and in test [6] was over 64 µg/mL in each case.

Regarding `Fc1cccc(COc2ccc(F)c(-c3c[nH]nn3)c2F)c1`, the minimum inhibitory concentration (MIC) in test [1] is over 64 µg/mL; in test [2] it was 64 µg/mL (≈ 210 µM); in test [3] it was 64 µg/mL (≈ 210 µM); in test [4], over 64 µg/mL; in test [5] it was over 64 µg/mL; in test [6] it was over 64 µg/mL.

`CCCCC(CC)COc1cccc(Cn2cnnn2)c1` (racemic): the MIC in test [1] is over 64 µg/mL; in test [2], over 64 µg/mL; in test [3], over 64 µg/mL; in test [4] it was over 64 µg/mL; in test [5], over 64 µg/mL; in test [6] it was 8 µg/mL (≈ 27.7 µM).

As to `Cc1ccc(COc2cccc(-c3c[nH]nn3)c2)cc1`, the minimum inhibitory concentration (MIC) in test [1] was over 64 µg/mL; in test [2], 32 µg/mL (≈ 121 µM); in test [3], over 64 µg/mL; in test [4] it was over 64 µg/mL; in test [5], over 64 µg/mL; in test [6], over 64 µg/mL.

In the case of `Fc1ccc(OCc2nc(-c3ccc(Cl)cc3)c(Br)o2)c(F)c1-c1c[nH]nn1`, the MIC in test [1], in test [2], in test [3], in test [4], in test [5] and in test [6] was over 64 µg/mL throughout.

As for `Clc1cccc(COc2cccc(-c3c[nH]nn3)c2)c1`, the MIC in test [1] was 16 µg/mL (≈ 56 µM); in test [2], 16 µg/mL (≈ 56 µM); in test [3], 32 µg/mL (≈ 112 µM); in test [4], 16 µg/mL (≈ 56 µM); in test [5] it was over 64 µg/mL; in test [6], 16 µg/mL (≈ 56 µM).

`Clc1ccc(OCCCCOc2cccc(-c3c[nH]nn3)c2)cc1`: the MIC in test [1], in test [2], in test [3], in test [4], in test [5] and in test [6] was over 64 µg/mL in each case.

`O=c1[nH]nc(-c2cccc(OCc3ccccc3)c2)o1`: the MIC in test [1], in test [2], in test [3], in test [4], in test [5] and in test [6] was over 64 µg/mL throughout.

With `CCCCC(CC)COc1cccc(-c2cnn(C)n2)c1` (configuration not stated), the minimal inhibitory concentration (MIC) in test [1], in test [2], in test [3], in test [4], in test [5] and in test [6] was over 64 µg/mL each time.

Regarding `Cc1cccc(COc2ccc(F)c(-c3c[nH]nn3)c2F)c1`, the minimum inhibitory concentration (MIC) in test [1] is 32 µg/mL (≈ 106 µM); in test [2], 32 µg/mL (≈ 106 µM); in test [3] it was 32 µg/mL (≈ 106 µM); in test [4] it was 16 µg/mL (≈ 53.1 µM); in test [5] it was over 64 µg/mL; in test [6], 64 µg/mL (≈ 212 µM).

In the case of `CCCCC(CC)COc1ccc(F)c(-c2c[nH]nn2)c1F` (racemic), the MIC in test [1] is 4 µg/mL (≈ 12.9 µM); in test [2], 8 µg/mL (≈ 25.9 µM); in test [3] it was 8 µg/mL (≈ 25.9 µM); in test [4] it was 4 µg/mL (≈ 12.9 µM); in test [5], over 64 µg/mL; in test [6], 8 µg/mL (≈ 25.9 µM).

As for `NC(=O)c1c(F)ccc(OCc2nc(-c3ccc(Cl)cc3)c(Br)o2)c1F`, the MIC in test [4] is 0.06 µg/mL (≈ 0.135 µM).

In the case of `Clc1ccc(COc2cccc(Cn3cncn3)c2)cc1`, the MIC is over 64 µg/mL in test [1]; over 64 µg/mL in test [2]; over 64 µg/mL in test [3]; over 64 µg/mL in test [4]; over 64 µg/mL in test [5]; 64 µg/mL (≈ 214 µM) in test [6].

Consider `Cc1cccc(COc2cccc(-c3c[nH]nn3)c2)c1`, for which the MIC was 32 µg/mL (≈ 121 µM) in test [1]; 32 µg/mL (≈ 121 µM) in test [2]; 32 µg/mL (≈ 121 µM) in test [3]; 16 µg/mL (≈ 60.3 µM) in test [4]; over 64 µg/mL in test [5]; 32 µg/mL (≈ 121 µM) in test [6].

In the case of `Fc1ccc(OCc2ccc(Cl)cc2)c(F)c1-c1c[nH]nn1`, the MIC in test [1], in test [2], in test [3], in test [4], in test [5] and in test [6] was over 64 µg/mL in each case.

For the compound `Clc1ccc(COc2cccc(-c3c[nH]nn3)c2)cc1`, the minimal inhibitory concentration (MIC) in test [1], in test [2], in test [3], in test [4], in test [5] and in test [6] was over 64 µg/mL in each case.

Consider `CCOc1cccc(-c2c[nH]nn2)c1`, for which the MIC in test [1], in test [2], in test [3], in test [4], in test [5] and in test [6] was over 64 µg/mL each time.

On to `CCCCC(CC)COc1ccc(F)c(C(N)=O)c1F` (configuration not stated), for which the minimal inhibitory concentration (MIC) is 2 µg/mL (≈ 7.01 µM) in test [1]; 4 µg/mL (≈ 14 µM) in test [2]; 8 µg/mL (≈ 28 µM) in test [3]; 2 to 4 µg/mL (≈ 7.01 to 14 µM) in test [4]; over 64 µg/mL in test [5]; 4 µg/mL (≈ 14 µM) in test [6].

Take `Fc1ccc(OCCCCOc2ccc(Cl)cc2)c(F)c1-c1c[nH]nn1`: the minimal inhibitory concentration (MIC) in test [1], in test [2], in test [3], in test [4], in test [5] and in test [6] was over 64 µg/mL throughout.

`CCCCC(CC)COc1cccc(-c2nnco2)c1` (racemic): the MIC was 16 µg/mL (≈ 58.3 µM) in test [1], 32 µg/mL (≈ 117 µM) in test [2], over 64 µg/mL in test [5] and 16 µg/mL (≈ 58.3 µM) in test [6].

For the compound `CCCCC(CC)COc1cccc(-c2cnnn2C)c1` (configuration not stated), the MIC in test [1] was 64 µg/mL (≈ 223 µM); in test [2], 64 µg/mL (≈ 223 µM); in test [3], over 64 µg/mL; in test [4] it was over 64 µg/mL; in test [5], over 64 µg/mL; in test [6], 16 µg/mL (≈ 55.7 µM).

For `CCCCC(CC)COc1cccc(-c2ncno2)c1` (racemic), the MIC in test [1], in test [2], in test [3], in test [4], in test [5] and in test [6] was over 64 µg/mL in each case.

Consider `c1ccc(COc2cccc(-c3c[nH]nn3)c2)cc1`, for which the minimal inhibitory concentration (MIC) was over 64 µg/mL in test [1]; over 64 µg/mL in test [2]; over 64 µg/mL in test [3]; over 64 µg/mL in test [4]; over 64 µg/mL in test [5]; 64 µg/mL (≈ 255 µM) in test [6].

Turning to `Clc1cccc(COc2cccc(Cn3cnnn3)c2)c1`, the MIC in test [1], in test [2], in test [3], in test [4], in test [5] and in test [6] was over 64 µg/mL throughout.
